Results reported in ChEMBL document CHEMBL4270510, “Indolyl-isoxazolidines attenuate LPS-stimulated pro-inflammatory cytokines and increase survival in a mouse model of sepsis: Identification of potent lead” (Eur J Med Chem, 2018).
pIC50: −log10 of the molar value. The source made the active and inactive calls. No cut-off for these calls is given here.

How the values were obtained:
THP-1 [1] = assay: Inhibition of LPS-induced TNFalpha production in PMA-treated human THP1 cells at 5 uM after 24 hrs by ELISA relative to total protein level (reference value: 6.04 +/- 0.54); type: cell-based; conditions: thp-1, 24 h
THP-1 [2] = assay: Antiinflammatory activity against PMA-treated human THP1 cells assessed as inhibition of LPS-induced IL-6 production at 5 uM after 24 hrs by ELISA relative to control; type: functional
THP-1 [3] = assay: Antiinflammatory activity against PMA-treated human THP1 cells assessed as inhibition of LPS-induced IL-6 production at 5 uM after 24 hrs by ELISA relative to total protein level (reference value: 6.06 +/- 0.55); type: functional
THP-1 [4] = assay: Cytotoxicity against human THP1 cells assessed as decrease in cell growth after 24 hrs by MTT assay; type: cell-based; conditions: THP-1, 24 h
Summary of the method: (§1)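 THP-1 cells in 96-well plates treated with a range of compound concentrations for 24 or 48 h. MTT (2.5 mg/mL) added for 4 h at 37 °C, formazan dissolved in DMSO, absorbance read at 540 nm. Growth taken as treated versus untreated absorbance.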

THP-1 [5] = assay: Cytotoxicity against human THP1 cells assessed as decrease in cell growth after 48 hrs by MTT assay; type: cell-based; conditions: THP-1, 48 h; summary of the method: as §1
Mus musculus [6] = assay: Antiinflammatory activity against Swiss albino mouse assessed as inhibition of LPS-induced IL-6 production in serum at 20 mg/kg, ip by ELISA relative to control; type: functional
Summary of the method: (§2)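 Swiss albino mice given compound at 5, 10 or 20 mg/kg, then challenged with LPS 1 mg/kg; vehicle and LPS-alone groups included. Cardiac-puncture blood taken with heparin and spun to plasma, stored -20°C. TNF-α and IL-6 measured by ELISA in pg/mL. Dose-response done in triplicate, fitted by quadratic/cubic regression to derive IC50 in mg/kg.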

Mus musculus [7] = assay: Antiinflammatory activity against Swiss albino mouse assessed as inhibition of LPS-induced TNFalpha production in serum administered ip by ELISA; type: functional, organism-based; summary of the method: as §2
Mus musculus [8] = assay: Antiinflammatory activity against Swiss albino mouse assessed as inhibition of LPS-induced TNFalpha production in serum at 20 mg/kg, ip by ELISA relative to control; type: functional; summary of the method: as §2
Mus musculus [9] = assay: Antiinflammatory activity against Swiss albino mouse assessed as inhibition of LPS-induced IL-6 production in serum at 10 mg/kg, ip by ELISA relative to control; type: functional; summary of the method: as §2
Mus musculus [10] = assay: Antiinflammatory activity against Swiss albino mouse assessed as inhibition of LPS-induced IL-6 production in serum administered ip by ELISA; type: functional, organism-based; summary of the method: as §2
Mus musculus [11] = assay: Antiinflammatory activity against Swiss albino mouse assessed as inhibition of LPS-induced TNFalpha production in serum at 10 mg/kg, ip by ELISA relative to control; type: functional; summary of the method: as §2
THP-1 [12] = assay: Antiinflammatory activity against human THP1 cells assessed as inhibition of LPS-induced COX-2 expression level after 24 hrs by Western blot analysis; type: functional, cell-based
Summary of the method: (§3)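 PMA-differentiated THP-1 cells co-treated with LPS and a range of compound concentrations for 24 h, lysed in RIPA buffer. COX-2 and iNOS expression assessed by western blot, with β-actin as internal control.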

Mus musculus [13] = assay: Acute toxicity in Swiss albino mouse assessed as effect on liver at 2000 mg/kg, ip administered continuously for first 4 hrs and periodically for 24 hrs measured after 14 days by hematoxylin and eosin staining based assay; type: organism-based; conditions: in vivo, 336 h
Summary of the method: (§4)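 OECD acute toxicity design, Swiss albino mice fasted 4 h, 3 per group, vehicle vs 2000 mg kg⁻¹; after 14 days one animal each from control and top-dose groups sacrificed; heart, liver and kidney sections H and E stained and compared with control.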

Mus musculus [14] = assay: Antiseptic activity in Swiss albino mouse model of LPS-induced sepsis assessed as increase in mouse survival rate at 12.5 mg/kg, iv measured for 10 days at 1 day interval
Mus musculus [15] = assay: Acute toxicity in Swiss albino mouse assessed as effect on gross behavioral abnormality at 50 to 2000 mg/kg, ip administered continuously for first 4 hrs and periodically for 24 hrs measured after 14 days; type: organism-based; conditions: in vivo
Summary of the method: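 Swiss albino mice, 3 per group: vehicle control, or 50, 300 or 2000 mg kg⁻¹ given after 4 h fasting under OECD acute toxicity guideline; watched continuously for first 4 h then periodically to 24 h for gross behavioural abnormality.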

Mus musculus [16] = assay: Analgesic activity in Swiss albino mouse assessed as inhibition of acetic acid induced writhing at 12.5 mg/kg, ip pretreated with opioid receptor antagonist naloxone for 30 mins followed by acetic acid challenge and measured after 30 mins; type: functional, organism-based
Mus musculus [17] = assay: Acute toxicity in Swiss albino mouse assessed as effect on kidney at 2000 mg/kg, ip administered continuously for first 4 hrs and periodically for 24 hrs measured after 14 days by hematoxylin and eosin staining based assay; type: organism-based; conditions: in vivo; summary of the method: as §4
Homo sapiens = species: Homo sapiens; assay: Inhibition of NF-KappaB pathway in human THP1 cell lysates assessed as decrease in LPS-induced iNOS expression level after 24 hrs by Western blot analysis; summary of the method: as §3
Mus musculus [18] = assay: Analgesic activity in Swiss albino mouse assessed as inhibition of acetic acid induced writhing at 12.5 mg/kg, ip pretreated with misoprostol for 30 mins followed by acetic acid challenge and measured after 30 mins; type: functional, organism-based
Mus musculus [19] = assay: Antiinflammatory activity in carrageenan-induced Swiss albino mouse assessed as inhibition of paw edema at 12.5 mg/kg, ip administered 0.5 hrs prior to carrageenan challenge measured at 6 hrs post challenge; type: functional
Summary of the method: (§5)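 Mice given vehicle (0.1% CMC), indomethacin 10 mg/kg p.o., or test compound 30 min before injection of 50 μL 1% w/v carrageenan into right hind paw. Paw edema measured by vernier caliper at 5, 15, 30 min and 1, 2, 3, 4, 6 h. Mean ± SEM.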

Mus musculus [20] = assay: Acute toxicity in Swiss albino mouse assessed as effect on myocardium at 2000 mg/kg, ip administered continuously for first 4 hrs and periodically for 24 hrs measured after 14 days by hematoxylin and eosin staining based assay; type: organism-based; conditions: in vivo; summary of the method: as §4
Mus musculus [21] = assay: Antiinflammatory activity in carrageenan-induced Swiss albino mouse assessed as inhibition of paw edema at 12.5 mg/kg, ip administered 0.5 hrs prior to carrageenan challenge measured at 1 to 6 hrs post challenge; type: functional, organism-based; summary of the method: as §5
Mus musculus [22] = assay: (§6) Antinociceptive activity in Swiss albino mouse assessed as inhibition of acetic acid-induced writhing by measuring reduction in number of abnormal muscle constrictions at 12.5 mg/kg, ip treated 30 mins prior to test followed by acetic acid challenge measured for 30 mins post acetic acid challenge relative to control; type: functional
Summary of the method: (§7)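 Mice dosed i.p. with vehicle (0.1% carboxymethyl cellulose), test compound 12.5 mg/kg or indomethacin 10 mg/kg, 30 min before acetic acid (0.6% v/v, 10 ml/kg, i.p.). Writhes counted per mouse over 30 min after acetic acid. Mean ± SEM; ANOVA with Tukey test.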

Mus musculus [23] = assay: Antiinflammatory activity in carrageenan-induced Swiss albino mouse assessed as inhibition of paw edema at 10 mg/kg, po administered 0.5 hrs prior to carrageenan challenge measured 6 hrs post challenge; type: functional; summary of the method: as §5
Mus musculus [24] = assay: as §6, with “10” for “12.5”; type: functional; summary of the method: as §7

SMILES	fold change (FC) (THP-1 [1])	fold change (FC) (THP-1 [2])	fold change (FC) (THP-1 [3])	further results
CCOC(=O)[C@H]1CON(c2ccccc2)[C@H]1c1c[nH]c2ccccc12 (racemic)	4.37	4 - 5	1.15	–
CCN1C(=O)[C@H]2[C@H](ON(c3ccccc3)[C@@H]2c2c[nH]c3ccccc23)C1=O (racemic)	2.42	–	3.09	–
c1ccc(N2O[C@H](c3ccncc3)C[C@@H]2c2c[nH]c3ccccc23)cc1 (racemic)	3.92	4 - 5	2.77	–
CCCCOC(=O)[C@@H]1C[C@H](c2c[nH]c3ccccc23)N(c2ccccc2)O1 (racemic)	3.98	–	2.06	–
CCCCOC(=O)[C@H]1CON(c2ccccc2)[C@H]1c1c[nH]c2ccccc12 (racemic)	2.59	–	3.03	–
CCOC(=O)[C@@H]1C[C@H](c2c[nH]c3ccccc23)N(c2ccccc2)O1 (racemic)	7.77	–	3.2	–
C[C@@]1(c2ccccc2)C[C@H](c2c[nH]c3ccccc23)N(c2ccccc2)O1 (racemic)	2.74	4 - 5	1.13	pIC50 (THP-1 [4]): < 4.00; pIC50 (THP-1 [5]): 4.13
COC(=O)[C@H]1CON(c2ccccc2)[C@H]1c1c[nH]c2ccccc12 (racemic)	3	4 - 5	1.67	–
Cc1ccc([C@@H]2C[C@H](c3c[nH]c4ccccc34)N(c3ccccc3)O2)cc1 (racemic)	4.58	4 - 5	1.12	–
O=C1[C@H]2[C@H](ON(c3ccccc3)[C@@H]2c2c[nH]c3ccccc23)C(=O)N1c1ccccc1 (racemic)	2.21	4 - 5	1.43	pIC50 (THP-1 [4]): < 4.00; inhibition in vivo at 20 mg/kg (Mus musculus [6]): 65.5%; IC50 (Mus musculus [7]): 8.7 mg/kg; inhibition in vivo at 20 mg/kg (Mus musculus [8]): 62.1%; inhibition in vivo at 10 mg/kg (Mus musculus [9]): 60.5%; IC50 (Mus musculus [10]): 7.4 mg/kg; pIC50 (THP-1 [5]): 4.11; inhibition in vivo at 10 mg/kg (Mus musculus [11]): 52.9%
COC(=O)[C@@H]1C[C@H](c2c[nH]c3ccccc23)N(c2ccccc2)O1 (racemic)	7.27	–	4.08	–
CCOC(=O)[C@@H]1[C@@H](C)ON(c2ccccc2)[C@H]1c1c[nH]c2ccccc12 (racemic)	3.98	–	3.01	–
O=C1NC(=O)[C@H]2ON(c3ccccc3)[C@H](c3c[nH]c4ccccc34)[C@@H]12 (racemic)	4.28	4 - 5	1.65	–
O=C1[C@H]2[C@H](ON(c3ccccc3)[C@@H]2c2c[nH]c3ccccc23)C(=O)N1Cc1ccccc1 (racemic)	2.37	4 - 5	1.34	inhibition (THP-1 [12]): Dose-dependent effect; Activity (Mus musculus [13]): Non-Toxic; Activity (Mus musculus [14]): Active; pIC50 (THP-1 [4]): < 4.00; Activity (Mus musculus [15]): Non-Toxic; inhibition in vivo at 20 mg/kg (Mus musculus [6]): 89.9%; IC50 (Mus musculus [7]): 9.4 mg/kg; inhibition in vivo at 20 mg/kg (Mus musculus [8]): 86.1%; inhibition (Mus musculus [16]): Active; inhibition in vivo at 10 mg/kg (Mus musculus [9]): 73.7%; IC50 (Mus musculus [10]): 3.5 mg/kg; Activity (Mus musculus [17]): Non-Toxic; inhibition (Homo sapiens): Dose-dependent effect; pIC50 (THP-1 [5]): 4.06; inhibition (Mus musculus [18]): inactive; inhibition in vivo at 12.5 mg/kg (Mus musculus [19]): 36.9%; Activity (Mus musculus [20]): Non-Toxic; inhibition (Mus musculus [21]): Active; inhibition in vivo at 12.5 mg/kg (Mus musculus [22]): 80.7%; inhibition in vivo at 10 mg/kg (Mus musculus [11]): 53.8%
c1ccc([C@@H]2C[C@H](c3c[nH]c4ccccc34)N(c3ccccc3)O2)cc1 (racemic)	14.93	–	5.4	–
COc1ccc2c(c1)c(CC(=O)O)c(C)n2C(=O)c1ccc(Cl)cc1 [INDOMETHACIN]	–	–	–	inhibition in vivo at 10 mg/kg (Mus musculus [23]): 34.5%; inhibition in vivo at 10 mg/kg (Mus musculus [24]): 58.1%
